This experiment concerns S49. Kind of experiment: In vitro biological activity against accumulation of cAMP in S49 cells as relative activity expressed as ratio of KA for isoproterenol to KA for the compound. The experiment is classed as functional, Mus musculus. In a few lines: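 Wild-type S-49 mouse lymphoma cells resuspended at 2–2.5 × 10^6/mL in DME (13.3 g/L), 20 mM Hepes pH 7.4, 0.1% BSA. Preincubated 10 min at 37 °C without drug, then 6 min with compound; stopped on ice, pellets boiled, cAMP measured by competitive binding. K_A taken from cAMP vs log concentration; ratio uses isoproterenol K_A run at the same time. Each K_A averages ≥3 determinations, each in triplicate.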
For `CC(CCCCC(=O)O)NCC(O)c1ccc(O)c(O)c1` (stereo unspecified), the Relative activity is 0.00097. As for `CC(CCCCC(=O)Nc1ccccc1C(F)(F)F)NCC(O)c1ccc(O)c(O)c1.Cl` (stereo unspecified), the figure is 0.00025; as for `Cc1ccc(NC(=O)CCCCCC(C)NCC(O)c2ccc(O)c(O)c2)cc1.Cl` (stereo unspecified), 0.11. As for `CC(CCCCC(=O)Nc1ccc(C(F)(F)F)cc1)NCC(O)c1ccc(O)c(O)c1.Cl` (stereo unspecified), the figure is 11000; as for `Cc1ccc(N(C)C(=O)CCCCC(C)NCC(O)c2ccc(O)c(O)c2)cc1.Cl` (stereo unspecified), 73; as for `CC(CCCCCC(=O)O)NCC(O)c1ccc(O)c(O)c1` (stereo unspecified), 0.00083.

As for `CC(CCCCC(=O)Nc1cccc(C(F)(F)F)c1)NCC(O)c1ccc(O)c(O)c1.Cl` (stereo unspecified), the Relative activity was 0.98. As for `COc1ccc(NC(=O)CCCCC(C)NCC(O)c2ccc(O)c(O)c2)cc1.Cl` (stereo unspecified), the figure is 3.1. The value for `Cc1ccc(NC(=O)CCCC(C)NCC(O)c2ccc(O)c(O)c2)cc1.Cl` (stereo unspecified) was 0.36; that for `CC(CCC(=O)O)NCC(O)c1ccc(O)c(O)c1` (stereo unspecified) was 0.00016. For the compound `Cc1ccc(NC(=O)CCC(C)NCC(O)c2ccc(O)c(O)c2)cc1.Cl` (stereo unspecified), the Relative activity turned out to be 0.71.

For the compound `CC(CCCCC(=O)NC1CCCCC1)NCC(O)c1ccc(O)c(O)c1.Cl` (stereo unspecified), the Relative activity was found to be 0.17.

Take `Cc1ccc(NC(=O)CCCCC(C)NCC(O)c2ccc(O)c(O)c2)cc1.Cl` (stereo unspecified): the Relative activity is recorded as 54. For `CC(CCCC(=O)O)NCC(O)c1ccc(O)c(O)c1` (stereo unspecified), the Relative activity is reported as 0.00068.

As to `CCCCc1ccc(NC(=O)CCCCC(C)NCC(O)c2ccc(O)c(O)c2)cc1.Cl` (stereo unspecified), the Relative activity came out at 3200. `CCCCNC(=O)CCCCC(C)NCC(O)c1ccc(O)c(O)c1.Cl` (stereo unspecified): the Relative activity came out at 0.25.

Values taken from ChEMBL document CHEMBL1122508, “Conjugates of catecholamines. 1. N-alkyl-functionalized carboxylic acid congeners and amides related to isoproterenol” (1983).
